# Data reported in ChEMBL document CHEMBL1132369, “Synthesis of 1-(2-aminophenyl)isoquinolines and the biological activity of their cis-dichloro platinum(II) complexes” (J Med Chem, 1999).
# Columns and labels:
# L1210 [1] = assay: Compound was evaluated for inhibition of DNA synthesis during 48 hours with L1210 murine leukemia cells; assay type: functional, cell-based, Mus musculus
# Method in brief: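 Log-phase L1210 cells, cultured and treated as in the growth assay (5 × 10^4 cells/mL, 48 h total exposure; Pt complexes from DMSO, final 0.5%). At 42 h, 0.5 μCi [6-3H]thymidine was added and incubation continued 6 h. Cells were harvested onto glass-fibre filters, washed twice with water, and counted by liquid scintillation. IC50 is for inhibition of thymidine incorporation.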
# L1210 [2] = assay: Compound was evaluated for growth inhibition during 48 hours with L1210 murine leukemia cells; assay type: functional, cell-based, Mus musculus
# Method in brief: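 L1210 mouse leukemia cells grown in suspension in DMEM with 10% FCS, 2 mM glutamine, streptomycin and penicillin, at 37 °C in 5% CO2. Log-phase cells at 5 × 10^4 cells/mL were exposed to a range of concentrations for 48 h. Pt complexes came from DMSO stocks, pre-held 30 min at 40 °C, final DMSO 0.5%; ligand hydrochlorides were given in water. Cells were counted by haemocytometer, inhibition taken as % of untreated control, and IC50 interpolated from a log-linear plot. At least two independent duplicates were run.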
"IC50 (L1210 [1]; Mus musculus, L1210, 48 h)","IC50 (L1210 [2]; Mus musculus, L1210, 48 h)",IC50 (L1210 [1]; l1210),IC50 (L1210 [2]; l1210),Molecule
90 µM,141 µM,–,–,COc1cc2c(cc1OC)C(c1ccccc1N)NCC2 (stereo not drawn)
100 µM,97 µM,–,–,COc1ccc(N)c(C2NCCc3cc(OC)c(OC)cc32)c1 (stereo not drawn)
–,–,20 µM,9.7 µM,"[1-(2-Aminophenyl)-6,7-dimethoxyisoquinoline]dichloroplatinum (II)"
–,–,1.4 µM,0.95 µM,"[1-(2-Amino-5-methoxyphenyl)-6,7-dimethoxy-1,2,3,4-tetrahydroisoquinoline]dichloroplatinum (II)"
